Reference: ChEMBL document CHEMBL4819122, “Novel 4-(piperazin-1-yl)quinolin-2(1H)-one bearing thiazoles with antiproliferative activity through VEGFR-2-TK inhibition” (Bioorg Med Chem, 2021)
The source made the active and inactive calls. No cut-off for these calls is given here.

Key:
CCRF-CEM = experiment: Cytotoxicity against human CCRF-CEM assessed as growth inhibition at 10 uM by NCI protocol relative to control; format: functional; details: read-out: GI
Procedure, shortened: (§1)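 Run by NCI as a single-dose screen at 10 μM across the sixty-cell-line panel, which covers nine human tumour tissue types. The read-out is percent growth inhibition of treated cells relative to untreated cells.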

HL-60 = experiment: Cytotoxicity against human HL60 assessed as growth inhibition at 10 uM by NCI protocol relative to control; format: functional; details: read-out: GI; procedure, shortened: as §1
K562 = experiment: Cytotoxicity against human K-562 assessed as growth inhibition at 10 uM by NCI protocol relative to control; format: functional; details: read-out: GI; procedure, shortened: as §1
MOLT-4 = experiment: Cytotoxicity against human MOLT-4 assessed as growth inhibition at 10 uM by NCI protocol relative to control; format: functional; details: read-out: GI; procedure, shortened: as §1
RPMI-8226 = experiment: Cytotoxicity against human RPMI-8226 assessed as growth inhibition at 10 uM by NCI protocol relative to control; format: functional; procedure, shortened: as §1
SR = experiment: Cytotoxicity against human SR assessed as growth inhibition at 10 uM by NCI protocol relative to control; format: functional; details: read-out: GI
Procedure, shortened: (§2)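 Run by the NCI under its standard protocol: one dose of 10 μM against a sixty-line panel from nine human tumour tissues. Result given as percent growth inhibition of treated cells relative to untreated cells.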

A549 = experiment: Cytotoxicity against human A549 assessed as growth inhibition at 10 uM by NCI protocol relative to control; format: functional; details: read-out: GI; procedure, shortened: as §1
EKVX = experiment: Cytotoxicity against human EKVX assessed as growth inhibition at 10 uM by NCI protocol relative to control; format: functional; details: read-out: GI; procedure, shortened: as §1
HOP-62 = experiment: Cytotoxicity against human HOP-62 assessed as growth inhibition at 10 uM by NCI protocol relative to control; format: functional; details: read-out: GI; procedure, shortened: as §1
NCI-H226 = experiment: Cytotoxicity against human NCI-H226 assessed as growth inhibition at 10 uM by NCI protocol relative to control; format: functional; details: read-out: GI; procedure, shortened: as §1
NCI-H23 = experiment: Cytotoxicity against human NCI-H23 assessed as growth inhibition at 10 uM by NCI protocol relative to control; format: functional; details: read-out: GI; procedure, shortened: as §1
NCI-H322M = experiment: Cytotoxicity against human NCI-H322M assessed as growth inhibition at 10 uM by NCI protocol relative to control; format: functional; details: read-out: GI; procedure, shortened: as §1
NCI-H460 = experiment: Cytotoxicity against human NCI-H460 assessed as growth inhibition at 10 uM by NCI protocol relative to control; format: functional; details: read-out: GI; procedure, shortened: as §1
NCI-H522 = experiment: Cytotoxicity against human NCI-H522 assessed as growth inhibition at 10 uM by NCI protocol relative to control; format: functional; details: read-out: GI; procedure, shortened: as §1
HCT-116 = experiment: Cytotoxicity against human HCT-116 assessed as growth inhibition at 10 uM by NCI protocol relative to control; format: functional; details: read-out: GI; procedure, shortened: as §1
HCT-15 = experiment: Cytotoxicity against human HCT-15 assessed as growth inhibition at 10 uM by NCI protocol relative to control; format: functional; details: read-out: GI; procedure, shortened: as §1
SF-268 = experiment: Cytotoxicity against human SF-268 assessed as growth inhibition at 10 uM by NCI protocol relative to control; format: functional; details: read-out: GI; procedure, shortened: as §1
SF-295 = experiment: Cytotoxicity against human SF-295 assessed as growth inhibition at 10 uM by NCI protocol relative to control; format: functional; details: read-out: GI; procedure, shortened: as §1
SNB-19 = experiment: Cytotoxicity against human SNB-19 assessed as growth inhibition at 10 uM by NCI protocol relative to control; format: functional; details: read-out: GI; procedure, shortened: as §2
LOX IMVI = experiment: Cytotoxicity against human LOX IMVI assessed as growth inhibition at 10 uM by NCI protocol relative to control; format: functional; details: read-out: GI; procedure, shortened: as §1
M14 = experiment: Cytotoxicity against human M14 assessed as growth inhibition at 10 uM by NCI protocol relative to control; format: functional; details: read-out: GI; procedure, shortened: as §1
MDA-MB-435 = experiment: Cytotoxicity against human MDA-MB-435 assessed as growth inhibition at 10 uM by NCI protocol relative to control; format: functional, cell-based; procedure, shortened: as §1
SK-MEL-5 = experiment: Cytotoxicity against human SK-MEL-5 assessed as growth inhibition at 10 uM by NCI protocol relative to control; format: functional; details: read-out: GI; procedure, shortened: as §1
UACC-257 = experiment: Cytotoxicity against human UACC-257 assessed as growth inhibition at 10 uM by NCI protocol relative to control; format: functional; details: read-out: GI; procedure, shortened: as §2
UACC-62 = experiment: Cytotoxicity against human UACC-62 assessed as growth inhibition at 10 uM by NCI protocol relative to control; format: functional; details: read-out: GI; procedure, shortened: as §2
IGROV-1 = experiment: Cytotoxicity against human IGROVI assessed as growth inhibition at 10 uM by NCI protocol relative to control; format: functional; details: read-out: GI; procedure, shortened: as §1
OVCAR-3 = experiment: Cytotoxicity against human OVCAR-3 assessed as growth inhibition at 10 uM by NCI protocol relative to control; format: functional; details: read-out: GI; procedure, shortened: as §1
OVCAR-4 = experiment: Cytotoxicity against human OVCAR-4 assessed as growth inhibition at 10 uM by NCI protocol relative to control; format: functional; details: read-out: GI; procedure, shortened: as §1
OVCAR-5 = experiment: Cytotoxicity against human OVCAR-5 assessed as growth inhibition at 10 uM by NCI protocol relative to control; format: functional, cell-based; procedure, shortened: as §1
OVCAR-8 = experiment: Cytotoxicity against human OVCAR-8 assessed as growth inhibition at 10 uM by NCI protocol relative to control; format: functional; details: read-out: GI; procedure, shortened: as §1
A498 = experiment: Cytotoxicity against human A498 assessed as growth inhibition at 10 uM by NCI protocol relative to control; format: functional; details: read-out: GI; procedure, shortened: as §1
ACHN = experiment: Cytotoxicity against human ACHN assessed as growth inhibition at 10 uM by NCI protocol relative to control; format: functional; details: read-out: GI; procedure, shortened: as §1
CAKI-1 = experiment: Cytotoxicity against human Caki1 assessed as growth inhibition at 10 uM by NCI protocol relative to control; format: functional; details: read-out: GI; procedure, shortened: as §1
SN12C = experiment: Cytotoxicity against human SN12C assessed as growth inhibition at 10 uM by NCI protocol relative to control; format: functional; details: read-out: GI; procedure, shortened: as §2
UO-31 = experiment: Cytotoxicity against human UO31 assessed as growth inhibition at 10 uM by NCI protocol relative to control; format: functional; details: read-out: GI; procedure, shortened: as §2
PC-3 = experiment: Cytotoxicity against human PC3 assessed as growth inhibition at 10 uM by NCI protocol relative to control; format: functional; details: read-out: GI; procedure, shortened: as §1
MCF7 = experiment: Cytotoxicity against human MCF7 assessed as growth inhibition at 10 uM by NCI protocol relative to control; format: functional; details: read-out: GI; procedure, shortened: as §1
MDA-MB-231 = experiment: Cytotoxicity against human MDA-MB-231 assessed as growth inhibition at 10 uM by NCI protocol relative to control; format: functional; details: read-out: GI; procedure, shortened: as §1
BT-549 = experiment: Cytotoxicity against human BT-549 assessed as growth inhibition at 10 uM by NCI protocol relative to control; format: functional; details: read-out: GI; procedure, shortened: as §1
T47D [1] = experiment: Cytotoxicity against human T-47D assessed as growth inhibition at 10 uM by NCI protocol relative to control; format: functional; details: read-out: GI; procedure, shortened: as §2
MDA-MB-468 = experiment: Cytotoxicity against human MDA-MB-468 assessed as growth inhibition at 10 uM by NCI protocol relative to control; format: functional; details: read-out: GI; procedure, shortened: as §1
T47D [2] = experiment: Cytotoxicity against human T47D cells assessed as reduction in cell viability after 3 hrs by MTT assay

COc1ccc(-c2csc(NC(=O)CN3CCN(c4cc(=O)n(-c5ccccc5)c5ccccc45)CC3)n2)cc1
inhibition of growth at 10 µM (CCRF-CEM): 24.9%
inhibition of growth at 10 µM (HL-60): 30.2%
inhibition of growth at 10 µM (K562): 56.4%
inhibition of growth at 10 µM (MOLT-4): 53.1%
growth inhibition (GI) (RPMI-8226): inactive
inhibition of growth at 10 µM (SR): 11.2%
inhibition of growth at 10 µM (A549): 19.7%
inhibition of growth at 10 µM (EKVX): 35.2%
inhibition of growth at 10 µM (HOP-62): 12.4%
inhibition of growth at 10 µM (NCI-H226): 18.7%
inhibition of growth at 10 µM (NCI-H23): 35.7%
inhibition of growth at 10 µM (NCI-H322M): 12.6%
inhibition of growth at 10 µM (NCI-H460): 15.9%
inhibition of growth at 10 µM (NCI-H522): 30.4%
inhibition of growth at 10 µM (HCT-116): 28.9%
inhibition of growth at 10 µM (HCT-15): 18%
inhibition of growth at 10 µM (SF-268): 12.4%
inhibition of growth at 10 µM (SF-295): 22.9%
inhibition of growth at 10 µM (SNB-19): 24.2%
inhibition of growth at 10 µM (LOX IMVI): 15%
inhibition of growth at 10 µM (M14): 16.1%
growth inhibition (GI) (MDA-MB-435): inactive
inhibition of growth at 10 µM (SK-MEL-5): 53%
inhibition of growth at 10 µM (UACC-257): 27.8%
inhibition of growth at 10 µM (UACC-62): 31.1%
inhibition of growth at 10 µM (IGROV-1): 21.5%
inhibition of growth at 10 µM (OVCAR-3): 17.1%
inhibition of growth at 10 µM (OVCAR-4): 70.4%
growth inhibition (GI) (OVCAR-5): inactive
inhibition of growth at 10 µM (OVCAR-8): 15.5%
inhibition of growth at 10 µM (A498): 13%
inhibition of growth at 10 µM (ACHN): 19%
inhibition of growth at 10 µM (CAKI-1): 16.1%
inhibition of growth at 10 µM (SN12C): 16%
inhibition of growth at 10 µM (UO-31): 27.9%
inhibition of growth at 10 µM (PC-3): 27.5%
inhibition of growth at 10 µM (MCF7): 26%
inhibition of growth at 10 µM (MDA-MB-231): 22.4%
inhibition of growth at 10 µM (BT-549): 19.9%
inhibition of growth at 10 µM (T47D [1]): 60%
inhibition of growth at 10 µM (MDA-MB-468): 55.3%
IC50 (T47D [2]): 8.11 µM
